Measured values: PMC3751212 (Clinical Drug Investigation, 2013)
Like-named read-outs stand apart in the source and are kept apart here.

Assays:
histamine H1 receptor = conditions: animal tissues with a high density of H1 receptors; cited from earlier work
[1] = single 80 mg oral dose; 95 % CI 3,174.7–6278.4; cited from earlier work
[2] = system: human breast cancer resistance protein (BCRP); conditions: cited from earlier work
[3] = doses up to 40 mg; cited from earlier work
[4] = system: histamine receptor subtypes H2, H3, and H4; conditions: at a high concentration; cited from earlier work
[5] = cited from earlier work
[6] = system: organic cation transporter 2 (OCT2); conditions: cited from earlier work
[7] = system: organic anion transporter 3 (OAT3); conditions: cited from earlier work
[8] = system: 30 other receptors (including muscarinic receptors); conditions: at a high concentration; cited from earlier work
[9] = Urine concentrations / urinary excretion of bilastine after a single oral dose; format: in vivo, human; conditions: for Urine concentrations of bilastine: mean ± SD
Outline: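 Subjects were grouped by iothalamate GFR (n = 6 each) and received one fasted oral 20 mg tablet. Urine was pooled over 0–12, 12–24, 24–48 and 48–72 h post-dose and kept refrigerated during each interval. Total volume was measured per interval, and aliquots were stored at −20 °C. Ae is the total unchanged drug over the whole collection, and CLR = Ae/AUC over a defined period.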

Safety evaluations = format: in vivo, human
Outline: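 Four groups (n = 6) were assigned by iothalamate GFR: >80, 50–80, 30–50 and ≤30 mL/min/1.73 m2. Each subject took one oral 20 mg tablet with 200 mL water after an 8–10 h fast. ECG (12-lead) was recorded pre-dose, 1 and 24 h, with QTcF and QTcB. Vital signs were taken daily. Hematology, biochemistry and urinalysis were done at screening, pre-dose and 72 h. AEs were coded by MedDRA 11.0, and results summarised descriptively.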

[10] = compared among the renal impairment groups; cited from earlier work
[11] = format: in vivo, human; conditions: for CL renal / AUC(0-inf) / Cmax / Tmax / AUC(0-t) / CL/F / Vd/F / half-life / k el: human, 20 mg; for CL renal: plasma and urine, CLR; for AUC(0-inf) / Cmax / Tmax / AUC(0-t) / CL/F / Vd/F / half-life / k el: plasma; for AUC(0-t): AUClast, fasted, n = 6; for CL/F: CLP/F; for Vd/F: Vz/F; for half-life: t½β; for k el: λz
Outline: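 Single oral 20 mg tablet given fasted (8–10 h) to groups of six subjects stratified by iothalamate GFR (>80, 50–80, 30–50, ≤30 mL/min/1.73 m2). Heparinised blood was drawn pre-dose and 0.25–72 h post-dose; plasma was spun at 1,500×g, 4–8 °C, then frozen. AUClast used the trapezoidal rule, AUC∞ = AUClast + Clast/ke, and CLP/F = dose/AUC∞. Ratios to the healthy group came from ln-transformed ANOVA least-squares means with 90 % CI.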

[12] = system: organic anion transporter 1 (OAT1); conditions: cited from earlier work
[13] = group 2: mild vs group 1: healthy
[14] = group 3: moderate vs group 1: healthy
[15] = group 4: severe vs group 1: healthy
[16] = po, Group 1: healthy, single oral 20 mg, mean ± SD
[17] = po, Group 2: mild, single oral 20 mg, mean ± SD
[18] = po, Group 3: moderate, single oral 20 mg, mean ± SD
[19] = po, Group 4: severe, single oral 20 mg, mean ± SD
[20] = oral, geometric LS mean, Test group 2: mild, ANOVA
[21] = oral, geometric LS mean, Test group 4: severe, ANOVA

For CCOCCn1c(C2CCN(CCc3ccc(C(C)(C)C(=O)O)cc3)CC2)nc2ccccc21 [bilastine, 2-[4-(2-(4-(1-(2-ethoxyethyl)-1H-benzimidazol-2-yl)piperidin-1-yl)ethyl)phenyl]-2-methylpropionic acid], the “affinity for H1 receptors relative to cetirizine” value (histamine H1 receptor) is listed as “three times higher”, the “affinity for H1 receptors relative to fexofenadine” value (histamine H1 receptor) is listed as “five times higher” and the “AUC∞, mean estimated exposure (safety margin)” value [1] is listed as 4,225.6 ng·h/mL. The “substrate of BCRP” value [2] was “not a substrate”, the “sedative or psychomotor effects” value [3] was “No sedative or psychomotor effects were detected” and the “affinity for histamine receptor subtypes H2, H3, and H4” value [4] was “does not show affinity”. The metabolism [5] was “not metabolized”, the “substrate of OCT2” value [6] was “not a substrate” and the “substrate of OAT3” value [7] was “not a substrate”. The “affinity for 30 other receptors” value [8] was “does not show affinity”, the “Urine concentrations of bilastine” value ([9]; 0–12 h, Group 1: healthy, single oral 20 mg) was 4,387.5 ± 3,358.4 ng/mL and the “Urine concentrations of bilastine” value ([9]; 0–12 h, Group 2: mild) was 4,824.1 ± 2,073.0 ng/mL. The “Urine concentrations of bilastine” value ([9]; 0–12 h, Group 3: moderate) was 7,184.3 ± 3,843.4 ng/mL, the “Urine concentrations of bilastine” value ([9]; 0–12 h, Group 4: severe) was 3,469.8 ± 2,066.2 ng/mL and the “Urine concentrations of bilastine” value ([9]; 12–24 h, Group 1: healthy) was 531.7 ± 342.0 ng/mL. The “Urine concentrations of bilastine” value ([9]; 12–24 h, Group 2: mild) was 597.7 ± 159.2 ng/mL, the “Urine concentrations of bilastine” value ([9]; 12–24 h, Group 3: moderate) was 472.9 ± 221.9 ng/mL and the “Urine concentrations of bilastine” value ([9]; 12–24 h, Group 4: severe) was 813.0 ± 567.5 ng/mL. The “Urine concentrations of bilastine” value ([9]; 24–48 h, Group 1: healthy) was 103.4 ± 38.6 ng/mL, the “Urine concentrations of bilastine” value ([9]; 24–48 h, Group 2: mild) was 159.3 ± 43.3 ng/mL and the “Urine concentrations of bilastine” value ([9]; 24–48 h, Group 3: moderate) was 126.7 ± 81.1 ng/mL. For the same compound, the “Urine concentrations of bilastine” value ([9]; 24–48 h, Group 4: severe) was 260.4 ± 212.1 ng/mL, the “Urine concentrations of bilastine” value ([9]; 48–72 h, Group 1: healthy) was 20.9 ± 10.0 ng/mL and the “Urine concentrations of bilastine” value ([9]; 48–72 h, Group 2: mild) was 49.3 ± 40.7 ng/mL. The “Urine concentrations of bilastine” value ([9]; 48–72 h, Group 3: moderate) was 30.3 ± 7.4 ng/mL, the “Urine concentrations of bilastine” value ([9]; 48–72 h, Group 4: severe) was 97.8 ± 69.3 ng/mL and the “time by which urinary excretion was essentially complete” value ([9]; single oral 20 mg, most excreted in the first 12 h) was “up to 72 h”. The tolerability (Safety evaluations; 20 mg oral dose, healthy and renally impaired subjects) was “well-tolerated”, the “subjects with outlier ECG results” value (Safety evaluations; all 24 subjects, single oral 20 mg) was 20.8% and the “subjects with outlier ECG results” value (Safety evaluations; each of the mild, moderate, and severe impairment groups) was 16.7%. For the same compound, the “subjects with outlier ECG results” value (Safety evaluations; healthy group) was 33.3%, the “mean blood glucose concentration” value (Safety evaluations; mildly impaired group, end of study, reference range 60–115 mg/dL) was 120.8 mg/dL and the plasma protein binding [10] was “comparable values were found among the renal impairment groups”. The Clast ([11]; Group 1: healthy, single oral 20 mg, mean ± SD) was 0.3 ± 0.1 ng/mL, the Clast ([11]; Group 2: mild, single oral 20 mg, mean ± SD) was 0.8 ± 0.3 ng/mL and the Clast ([11]; Group 3: moderate, single oral 20 mg, mean ± SD) was 0.4 ± 0.1 ng/mL. The Clast ([11]; Group 4: severe, single oral 20 mg, mean ± SD) was 1.5 ± 1.1 ng/mL, the “amount in the plasma after 24 h relative to Cmax” value ([11]; all the groups, single oral 20 mg) was “less than 5 % of the Cmax” and the “AUClast, geometric mean ratio” value [11, 13] was 1.34. The “AUC∞, geometric mean ratio” value [11, 13] was 1.36, the “Cmax, geometric mean ratio” value [11, 13] was 1.24 and the “tmax, difference of median values” [11, 13] was 0.00. For the same compound, the “AUClast, geometric mean ratio” value [11, 14] was 1.94, the “AUC∞, geometric mean ratio” value [11, 14] was 1.94 and the “Cmax, geometric mean ratio” value [11, 14] was 2.00. The “tmax, difference of median values” [11, 14] was 0.75, the “AUClast, geometric mean ratio” value [11, 15] was 2.11 and the “AUC∞, geometric mean ratio” value [11, 15] was 2.15. The “Cmax, geometric mean ratio” value [11, 15] was 1.59, the “tmax, difference of median values” [11, 15] was 0.00 and the CL renal [11, 16] was 145 mL/min. For the same compound, the CL renal [11, 17] was 116 mL/min, the CL renal [11, 18] was 91.5 mL/min and the CL renal [11, 19] was 67.2 mL/min. The AUC(0-inf) [11, 20] was 959 ng·h/mL, the AUC(0-inf) [11, 21] was 1510 ng·h/mL and the Cmax [11, 20] was 167 ng/mL. For the same compound, the Cmax [11, 21] was 214 ng/mL, the Tmax ([11]; oral, median, Reference (group 1: healthy)) was 1.5 h and the Tmax ([11]; oral, median, Test group 2: mild) was 1.5 h. For the same compound, the Tmax ([11]; oral, median, Test group 3: moderate) was 2.25 h, the Tmax ([11]; oral, median, Test group 4: severe) was 1.5 h and the AUC(0-t) ([11]; po, Group 1: healthy (GFR >80), single oral 20 mg, mean ± SD) was 733 ± 260 ng·h/mL. It also gave an AUC(0-t) ([11]; po, Group 2: mild renal insufficiency (GFR 50–80), single oral 20 mg, mean ± SD) of 947 ± 148 ng·h/mL, an AUC(0-t) ([11]; po, Group 3: moderate renal insufficiency (GFR 30–50), single oral 20 mg, mean ± SD) of 1380 ng·h/mL and an AUC(0-t) ([11]; po, Group 4: severe renal insufficiency (GFR ≤30), single oral 20 mg, mean ± SD) of 1650 ng·h/mL. It also gave an AUC(0-inf) [11, 16] of 737 ± 261 ng·h/mL, an AUC(0-inf) [11, 17] of 967 ± 140 ng·h/mL and an AUC(0-inf) [11, 18] of 1380 ng·h/mL. The AUC(0-inf) [11, 19] was 1710 ng·h/mL, the CL/F [11, 16] was 495 mL/min and the CL/F [11, 17] was 351 mL/min. For the same compound, the CL/F [11, 18] was 248 mL/min, the CL/F [11, 19] was 271 mL/min and the Cmax [11, 16] was 144 ± 57.8 ng/mL. For the same compound, the Cmax [11, 17] was 172 ± 45 ng/mL, the Cmax [11, 18] was 271 ± 30.4 ng/mL and the Cmax [11, 19] was 229 ± 81.8 ng/mL. For the same compound, the Vd/F [11, 16] was 383 ± 122 L, the Vd/F [11, 17] was 462 ± 244 L and the Vd/F [11, 18] was 223 ± 55.7 L. The Vd/F [11, 19] was 351 ± 193 L, the Tmax ([11]; po, Group 1: healthy, single oral 20 mg, median (range)) was 1.5 h and the Tmax ([11]; po, Group 2: mild, single oral 20 mg, median (range)) was 1.5 h. The Tmax ([11]; po, Group 3: moderate, single oral 20 mg, median (range)) was 2.25 h, the Tmax ([11]; po, Group 4: severe, single oral 20 mg, median (range)) was 1.5 h and the half-life [11, 16] was 9.26 ± 2.79 h. It also gave a half-life [11, 17] of 15.1 ± 7.66 h, a half-life [11, 18] of 10.5 ± 2.34 h and a half-life [11, 19] of 18.4 ± 11.4 h. The k el [11, 16] was 2.21e-05 s⁻¹, the k el [11, 17] was 1.65e-05 s⁻¹ and the k el [11, 18] was 1.92e-05 s⁻¹. For the same compound, the k el [11, 19] was 1.39e-05 s⁻¹ and the “substrate of OAT1” value [12] was “not a substrate”.
